In ChEMBL document CHEMBL2440017, “Discovery of a potent, selective, and orally bioavailable histamine H3 receptor antagonist SAR110068 for the treatment of sleep-wake disorders” (Bioorg Med Chem Lett, 2013):
Calls of active or inactive are those of the source. The rule behind the calls is not given here.

Assays:
Rattus norvegicus [1] = experiment: Awakening activity in rat assessed as increased wakefulness at 10 mg/kg, ip after 3 hrs; assay type: functional, organism-based; set-up: dose 10 mg/kg
Summary of the method: (§1)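 Rats given compound orally at 3 or 10 mg/kg, or reference drugs i.p. or p.o. at 10 mg/kg. EEG recorded during the light phase and scored as wakefulness, slow wave sleep and REM sleep. Time-course analysis of the effects.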

Histamine receptor H3 = Histamine receptor H3 (Macaca mulatta, UniProt Q865E1); experiment: Displacement of [3H]N-alpha-methylhistamine from rhesus monkey histamine H3 receptor expressed in CHO cells; assay type: cell-based
Histamine receptor H3, sequence (Q865E1 whole entry): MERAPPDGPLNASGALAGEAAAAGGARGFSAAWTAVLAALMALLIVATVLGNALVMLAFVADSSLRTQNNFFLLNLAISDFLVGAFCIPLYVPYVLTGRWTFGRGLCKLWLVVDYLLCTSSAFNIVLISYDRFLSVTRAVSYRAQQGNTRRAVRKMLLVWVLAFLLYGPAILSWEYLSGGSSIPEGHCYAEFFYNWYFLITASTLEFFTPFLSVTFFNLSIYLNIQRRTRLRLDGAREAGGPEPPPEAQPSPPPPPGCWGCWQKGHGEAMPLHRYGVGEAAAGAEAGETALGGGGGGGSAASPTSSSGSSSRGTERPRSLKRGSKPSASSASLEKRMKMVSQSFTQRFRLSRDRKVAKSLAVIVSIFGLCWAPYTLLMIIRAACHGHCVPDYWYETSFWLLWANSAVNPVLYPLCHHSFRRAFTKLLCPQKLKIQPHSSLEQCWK
Summary of the method: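 Membranes from CHO cells stably expressing rhesus monkey H3 receptor. Competition binding against [3H]N-α-methylhistamine; Ki values are means of three or more determinations.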

Rattus norvegicus [2] = experiment: Awakening activity in rat assessed as decrease in slow wave and REM sleep at 10 mg/kg, po; assay type: functional, organism-based; set-up: dose 10 mg/kg
Rattus norvegicus [3] = experiment: Awakening activity in rat assessed as increased wakefulness at 10 mg/kg, po; assay type: functional, organism-based; set-up: dose 10 mg/kg
Rattus norvegicus [4] = experiment: Awakening activity in rat assessed as decrease of theta rhythm at 10 mg/kg, po after 3 to 4 hrs; assay type: functional, organism-based; set-up: dose 10 mg/kg
Rattus norvegicus [5] = experiment: Awakening activity in rat assessed as increased wakefulness at 10 mg/kg, po after 3 to 4 hrs; assay type: functional, organism-based; set-up: dose 10 mg/kg; summary of the method: as §1
Rattus norvegicus [6] = experiment: Awakening activity in rat assessed as increased wakefulness at 10 mg/kg, po after 1 hr; assay type: functional, organism-based; set-up: dose 10 mg/kg; summary of the method: as §1

Row | SMILES | Ki (Histamine receptor H3) [nM] | further results
1 | O=C(c1ccc(OCCCc2c[nH]cn2)cc1)C1CC1 | – | Activity (Rattus norvegicus [1]): Active
2 | Cc1cc(N2CCC(N3CCCC3C)C2)ccc1NC(=O)C1CC2CCC1C2 (mixture of isomers) | 19.9 | –
3 | Cc1cc(N2CC[C@H](N3CCC[C@@H]3C)C2)ccc1NC(=O)C1CCCCC1 | 0.39 | –
4 | Cc1cc(NC(=O)C2CC3CCC2C3)ccc1N1CCC(N2CCCC2C)C1 (mixture of isomers) | 130 | –
5 | CC(=O)N1CCCC1C(=O)Nc1ccc(N2CCC(N3CCCC3C)C2)c(C)c1 (mixture of isomers) | 44.9 | –
6 | Cc1cc(N2CC[C@H](N3CCC[C@@H]3C)C2)ccc1NC(=O)C1C(C)(C)C1(C)C | 0.55 | –
7 | Cc1cc(N2CC[C@H](N3CCC[C@@H]3C)C2)ccc1NC(=O)C1CCCO1 (some centres not stated) | 7.33 | –
8 | S=C(NC1CCCCC1)N1CCC(c2cnc[nH]2)CC1 | – | Activity (Rattus norvegicus [2]): Active; Activity (Rattus norvegicus [3]): Active
9 | Cc1cc(NC(=O)C2CCCO2)ccc1N1CCC(N2CCCC2C)C1 (mixture of isomers) | 17 | –
10 | Cc1cc(N2CC[C@@H](N3CCC[C@@H]3C)C2)ccc1NC(=O)C1CCOCC1 (racemic) | 3.9 | –
11 | Cc1cc(N2CCC(N3CCCC3C)C2)ccc1NC(=O)C1CCCO1 (mixture of isomers) | 7.34 | –
12 | CC(=O)N1CCCC1C(=O)Nc1ccc(N2CCC(N3CCCC3C)C2)cc1C (mixture of isomers) | 57.7 | –
13 | Cc1cc(N2CCC(N3CCCC3C)C2)ccc1NC(=O)C1CCCCC1 (mixture of isomers) | 9 | –
14 | Cc1cc(N2CC[C@H](N3CCC[C@@H]3C)C2)ccc1NC(=O)CC1CCCC1 | 0.85 | –
15 | CC1CCCN1C1CCN(c2ccc(NC(=O)C3CC4CCC3C4)cc2)C1 (configuration not stated) | 15.7 | –
16 | C[C@@H]1CCCN1CCc1cc2cc(-c3ccc(C#N)cc3)ccc2o1 | – | Activity (Rattus norvegicus [4]): Active; Activity (Rattus norvegicus [5]): Active
17 | CNC(=O)c1ccc(Oc2ccc3c(c2)CCN(C2CCC2)CC3)nc1 | – | Activity (Rattus norvegicus [6]): Active
18 | CC1CCCN1C1CCN(c2ccc(NC(=O)C3CCCO3)cc2)C1 (mixture of isomers) | 8.7 | –
19 | Cc1cc(N2CC[C@H](N3CCC[C@@H]3C)C2)ccc1NC(=O)C1CC2CCC1C2 (some centres not stated) | 0.55 | –
20 | CC(=O)N1CCCC1C(=O)Nc1ccc(N2CCC(N3CCCC3C)C2)cc1 (mixture of isomers) | 14.1 | –
